Test results as given in publication PMC4535927 (Angewandte Chemie (International ed. in English), 2015).
Entries after “also recorded” stand apart in the source; their conditions may differ.

How the values were obtained:
NIH3T3 RET^C634Y cells = assay: In vitro cell proliferation of NIH3T3 RET C634Y; format: cell-based; settings: read-out: IC50, cell proliferation
VEGFR2 [1] = molecular target: T1, VEGFR2 (Homo sapiens, UniProt P35968); assay: VEGFA-induced VEGFR2 phosphorylation in HUVEC cells; format: cell-based; settings: 1.0 nM, endogenous level
VEGFR2 [2] = molecular target: T1, VEGFR2; assay: VEGFA-induced VEGFR2 phosphorylation in transfected HEK293 cells; format: cell-based; settings: 1.0 nM
parental NIH3T3 cells = assay: Growth of parental NIH3T3 cells; format: cell-based; settings: up to 100.0 nM
RET = RET (Homo sapiens, UniProt P07949); assay: RET kinase microfluidics separation based assay; format: biochemical; settings: read-out: IC50, RET; [ATP] = 190 μM; means of at least three experiments
How it was run: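 Recombinant RET activity measured by a microfluidic separation-based kinase assay at [ATP] 190 µM. IC50 values are means of at least three independent experiments.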

RET^C634Y = RET^C634Y (Homo sapiens, UniProt P07949, C634Y); assay: RET C634Y tyrosine phosphorylation in NIH3T3 fibroblasts; format: cell-based
NIH3T3 HRas^G12V tumors = assay: Tumors induced by NIH3T3 HRas G12V cells in nu/nu mice; format: in vivo
How it was run: (§1)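 Immunodeficient nu/nu mice were injected with NIH3T3 fibroblasts transformed by RET C634Y or by HRas G12V (Ras control). Before tumors appeared, mice received test compound orally at 1.0, 3.0 or 10.0 mg/kg/day or were left untreated. Tumor formation was scored. Tumor tissue was analysed for RET and VEGFR2 phosphorylation and for MAPK and mTOR signaling.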

RET^V804M [3] = molecular target: T2, RET^V804M (Homo sapiens, UniProt P07949, V804M); assay: RET V804M kinase microfluidics separation based assay; format: biochemical; settings: read-out: IC50, RET^V804M; [ATP] = 190 μM
[4] = One-week tolerability in mice; format: in vivo; settings: increased linearly with dose, doses up to 100.0 mg/kg
RET^M918T = RET^M918T (Homo sapiens, UniProt P07949, M918T); assay: Cell-based RET inhibition, oncogenic RET M918T
RET oncoproteins = assay: Cell-based phosphorylation of all tested RET oncoproteins; settings: 1.0 nM
[5] = Pharmacokinetic properties; settings: in vivo
VEGFR2 [6] = molecular target: T1, VEGFR2; assay: VEGFR2 kinase microfluidics separation based assay; format: biochemical; settings: read-out: IC50, VEGFR2; [ATP] = 190 μM
RET^C634R = RET^C634R (Homo sapiens, UniProt P07949, C634R); assay: Cell-based RET inhibition, oncogenic RET C634R; settings: compared with predecessor compounds 1, 2 and 3a
RET^V804M [7] = molecular target: T2, RET^V804M; assay: Cell-based RET inhibition, RET V804M
NIH3T3 RET^C634Y tumors = assay: Tumors induced by NIH3T3 RET C634Y cells in nu/nu mice; format: in vivo
How it was run: as §1

RET^V804L = RET^V804L (Homo sapiens, UniProt P07949, V804L); assay: Cell-based RET inhibition, RET V804L
RET^V804M [8] = molecular target: T2, RET^V804M; settings: cited from earlier work

T1 sequence (P35968 20-1356): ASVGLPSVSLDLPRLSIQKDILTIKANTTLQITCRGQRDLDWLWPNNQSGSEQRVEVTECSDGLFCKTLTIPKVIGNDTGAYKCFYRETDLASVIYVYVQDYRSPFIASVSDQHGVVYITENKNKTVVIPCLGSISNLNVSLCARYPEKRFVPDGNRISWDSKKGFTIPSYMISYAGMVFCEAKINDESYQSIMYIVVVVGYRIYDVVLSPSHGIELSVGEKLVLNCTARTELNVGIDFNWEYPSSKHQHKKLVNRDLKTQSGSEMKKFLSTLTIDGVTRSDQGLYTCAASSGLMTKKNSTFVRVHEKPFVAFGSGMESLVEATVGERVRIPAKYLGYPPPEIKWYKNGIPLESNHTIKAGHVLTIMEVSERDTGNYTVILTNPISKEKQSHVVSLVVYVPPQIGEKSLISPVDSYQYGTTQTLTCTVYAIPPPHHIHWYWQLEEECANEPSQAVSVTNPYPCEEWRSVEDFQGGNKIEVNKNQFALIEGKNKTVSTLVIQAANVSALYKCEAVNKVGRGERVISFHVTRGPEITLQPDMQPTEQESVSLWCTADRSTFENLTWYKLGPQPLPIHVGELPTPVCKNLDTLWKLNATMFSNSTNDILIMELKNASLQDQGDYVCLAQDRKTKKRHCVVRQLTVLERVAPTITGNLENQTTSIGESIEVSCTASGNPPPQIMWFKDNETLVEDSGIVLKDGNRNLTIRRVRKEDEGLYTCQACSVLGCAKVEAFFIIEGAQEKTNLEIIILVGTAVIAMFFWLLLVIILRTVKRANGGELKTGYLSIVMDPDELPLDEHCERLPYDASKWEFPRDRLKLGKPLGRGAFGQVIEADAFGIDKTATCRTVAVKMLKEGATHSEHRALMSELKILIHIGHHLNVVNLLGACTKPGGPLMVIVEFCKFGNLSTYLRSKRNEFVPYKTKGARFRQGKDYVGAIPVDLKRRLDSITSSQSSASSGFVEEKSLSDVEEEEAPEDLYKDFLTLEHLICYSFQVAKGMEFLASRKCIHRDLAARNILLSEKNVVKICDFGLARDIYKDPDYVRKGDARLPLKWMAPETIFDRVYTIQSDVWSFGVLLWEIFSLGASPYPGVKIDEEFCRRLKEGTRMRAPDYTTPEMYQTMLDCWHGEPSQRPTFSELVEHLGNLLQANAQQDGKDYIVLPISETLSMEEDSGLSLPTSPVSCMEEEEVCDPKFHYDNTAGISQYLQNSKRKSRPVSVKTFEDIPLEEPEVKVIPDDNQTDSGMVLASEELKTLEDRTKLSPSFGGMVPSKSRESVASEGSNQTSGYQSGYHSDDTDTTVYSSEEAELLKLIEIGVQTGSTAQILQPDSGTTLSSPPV
T2 sequence (P07949 29-1114 V804M): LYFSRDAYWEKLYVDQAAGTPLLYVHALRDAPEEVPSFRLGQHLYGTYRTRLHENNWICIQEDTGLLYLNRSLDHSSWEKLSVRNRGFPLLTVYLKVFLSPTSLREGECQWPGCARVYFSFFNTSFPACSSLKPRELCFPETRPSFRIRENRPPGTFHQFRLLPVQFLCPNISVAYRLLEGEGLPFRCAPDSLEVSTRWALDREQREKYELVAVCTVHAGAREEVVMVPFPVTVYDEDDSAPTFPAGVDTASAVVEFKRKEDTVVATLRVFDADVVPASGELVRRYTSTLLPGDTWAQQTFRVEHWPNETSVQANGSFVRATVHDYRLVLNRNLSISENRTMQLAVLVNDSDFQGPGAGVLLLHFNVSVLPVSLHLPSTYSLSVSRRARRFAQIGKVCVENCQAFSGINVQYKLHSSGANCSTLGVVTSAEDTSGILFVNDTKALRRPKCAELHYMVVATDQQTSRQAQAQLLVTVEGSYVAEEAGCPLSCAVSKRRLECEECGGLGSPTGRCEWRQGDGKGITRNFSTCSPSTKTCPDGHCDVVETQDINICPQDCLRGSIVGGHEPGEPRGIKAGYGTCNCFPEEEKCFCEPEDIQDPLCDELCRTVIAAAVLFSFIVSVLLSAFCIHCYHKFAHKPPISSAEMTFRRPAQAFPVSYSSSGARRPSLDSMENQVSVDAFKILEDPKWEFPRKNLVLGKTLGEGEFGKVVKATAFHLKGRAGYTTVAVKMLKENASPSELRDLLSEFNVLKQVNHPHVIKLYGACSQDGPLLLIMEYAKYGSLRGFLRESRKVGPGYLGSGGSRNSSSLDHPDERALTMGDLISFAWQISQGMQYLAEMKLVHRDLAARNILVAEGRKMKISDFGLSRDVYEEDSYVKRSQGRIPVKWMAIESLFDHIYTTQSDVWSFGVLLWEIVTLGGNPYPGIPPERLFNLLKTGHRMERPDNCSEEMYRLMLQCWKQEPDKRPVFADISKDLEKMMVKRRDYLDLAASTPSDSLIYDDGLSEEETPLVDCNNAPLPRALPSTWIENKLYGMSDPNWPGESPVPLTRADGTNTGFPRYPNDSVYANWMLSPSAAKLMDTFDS
Chain of RET^V804L (P07949 29-1114 V804L): as the sequence (P07949 29-1114 V804M) above, with M776L counted along it
Chain of RET^M918T (P07949 29-1114 M918T): as the sequence (P07949 29-1114 V804M) above, with M776V, M890T counted along it
Chain of RET (P07949 29-1114): as the sequence (P07949 29-1114 V804M) above, with M776V counted along it
Chain of RET^C634Y (P07949 29-1114 C634Y): as the sequence (P07949 29-1114 V804M) above, with C606Y, M776V counted along it
Chain of RET^C634R (P07949 29-1114 C634R): as the sequence (P07949 29-1114 V804M) above, with C606R, M776V counted along it

Which IC50 (NIH3T3 RET^C634Y cells) does the source give for `Cn1cc(-c2ccc3c(c2)ncn3-c2ccc(CC(=O)Nc3cc(C(C)(C)C)on3)cc2)cn1` [Pz-1] here?
Its IC50 is 0.5 nM.

What about the “VEGFA-induced VEGFR2 phosphorylation” value (VEGFR2 [1]) of the same compound?
The value was “inhibiting VEGFA-induced VEGFR2 phosphorylation”.

What about the “VEGFA-induced VEGFR2 phosphorylation” value (VEGFR2 [2]) of the same compound?
The value was “inhibiting VEGFA-induced VEGFR2 phosphorylation”.

What about the Growth inhibition (parental NIH3T3 cells) of the same compound?
Its Growth inhibition is “did not exert detectable growth inhibition”.

What about the IC50 (RET) of the same compound?
Its IC50 is less than 1 nM.

And the “RET^C634Y tyrosine phosphorylation” value (RET^C634Y)?
Its value is “efficient inhibition”.

And the “VEGFR2 phosphorylation in tumors” value (NIH3T3 HRas^G12V tumors; Ras driven tumors, 1.0 mg/kg)?
The value was “inhibited VEGFR2 phosphorylation”.

What about the “MAPK signaling in tumors” value (NIH3T3 HRas^G12V tumors; Ras tumors, 10.0 mg/kg) of the same compound?
Its value is “no effect”.

What about the IC50 (RET^V804M [3]) of the same compound?
Its IC50 is less than 1 nM.

What about the “Alanine transaminase (ALT)” value [4] of the same compound?
Its value is “remaining within a normal range”.

What about the “Activity against RET^M918T” value (RET^M918T) of the same compound?
Its value is “highly effective”.

And the “Phosphorylation of RET oncoproteins / clinically relevant RET mutants” value (RET oncoproteins)?
The value was “strongly inhibited”.

What about the Pharmacokinetic properties [5] of the same compound?
Its Pharmacokinetic properties is “highly favorable”.

And the IC50 (VEGFR2 [6])?
Its IC50 is less than 1 nM.

What about the “RET inhibitory activity towards oncogenic RET^C634R” value (RET^C634R) of the same compound?
Its value is “increased RET inhibitory activity”.

What about the “Activity against RET^V804M” value (RET^V804M [7]) of the same compound?
The value was “highly effective”.

What about the “Formation of RET-driven tumors” value (NIH3T3 RET^C634Y tumors; 1.0 mg/kg/day per os) of the same compound?
The value was “completely blocked; also recorded: abrogated formation of tumors”.

And the “RET phosphorylation in tumor tissue” value (NIH3T3 RET^C634Y tumors; 1.0 mg/kg/day per os)?
Its value is “blocked phosphorylation”.

And the “VEGFR2 phosphorylation in tumors” value (NIH3T3 RET^C634Y tumors; RET driven tumors, 1.0 mg/kg)?
The value was “inhibited VEGFR2 phosphorylation; also recorded: blocked phosphorylation”.

And the “MAPK and mTOR mitogenic signaling cascades in tumors” value (NIH3T3 RET^C634Y tumors; RET-driven tumors)?
The value was “able to inhibit”.

What about the “Formation of tumors induced by RET^C634Y” value (NIH3T3 RET^C634Y tumors; nu/nu mice, PO 1.0, 3.0 or 10.0 mg/kg/day) of the same compound?
Its value is “completely prevented formation of tumors”.

What about the “Activity against RET^V804L” value (RET^V804L) of the same compound?
Its value is “highly effective”.

For `COc1cc2nccc(Oc3ccc(NC(=O)C4(C(=O)Nc5ccc(F)cc5)CC4)cc3)c2cc1OC` [cabozantinib], which “Response of RET^V804M to the drug” value (RET^V804M [8]) is on record?
The value was “refractory”.
